Test [1] has as its target GABA-A receptor; anion channel. In words: Binding affinity against Diazepam insensitive (DI) Gamma-aminobutyric acid A receptor. The class given is protein-complex assay, Rattus norvegicus.
For test [2], the target named is GABA-A receptor; anion channel. In words: Binding affinity against Diazepam sensitive (DS) Gamma-aminobutyric acid A receptor. The class given is protein-complex assay, Rattus norvegicus. The method, boiled down: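 [3H]Ro15-4513 displacement (~2 nM final) on washed cerebellar membranes from adult male Sprague-Dawley rats, ~100 µg tissue, 0.2 M NaCl, 50 mM Tris citrate pH 7.8. DI binding has 10 µM diazepam added. DS binding is total minus DI. Nonspecific binding uses 10 µM Ro15-1788.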

Structures are written as SMILES. pIC50, pKi: −log10 of the molar value.

In turn, `CN1Cc2c(CO)ncn2-c2ccc(Cl)cc2C1=O` showed a negative-log Ki (pKi) in test [1] below 6.00. Moreover, in test [2], the pIC50 is below 6.00.
`CCOCc1ncn2c1CN(C)C(=O)c1cc(Cl)ccc1-2`: the pKi in test [1] is below 6.00. The same compound showed a pIC50 in test [2] below 6.30.
`COc1cccc(-n2[nH]c3c(cnc4ccccc43)c2=O)c1` gave a pKi in test [1] of 7.59.
On the same count and under the same terms, to `O=c1c2cnc3ccc(Cl)cc3c2[nH]n1-c1ccccc1` belongs 8.29; to `COc1ccc2c(c1)ncc1c(=O)n(-c3ccccc3)[nH]c12`, 8.72.
The same measure, in the same setting: in the case of `COc1ccc2ncc3c(=O)n(-c4ccccc4)[nH]c3c2c1` it was 7.33.
Turning to `COc1ccc(-n2nc3c4cc(Cl)ccc4[nH]cc-3c2=O)cc1`, the pKi in test [1] was 8.72.
Same read-out and setting: to `COc1ccc(-n2nc3c4ccc(OC)cc4[nH]cc-3c2=O)cc1` belongs 8.00.
Regarding `CCOC(=O)c1ncn2c1CN(C)C(=O)c1cc(OCC)ccc1-2`, in test [1], the negative logarithm of the Ki (pKi) was 7.39. For the same compound, the negative logarithm of the IC50 (pIC50) in test [2] is 8.15.
In the same order, the values of `CCc1ncn2c1CN(C)C(=O)c1cc(Cl)ccc1-2` are below 6.00 and below 6.30.
In turn, `CCCCC(=O)c1ncn2c1CN(C)C(=O)c1cc(Cl)ccc1-2` showed a negative logarithm of the Ki (pKi) in test [1] below 6.00. The same compound showed a pIC50 in test [2] below 6.30.
For the compound `CC(=O)c1ncn2c1CN(C)C(=O)c1cc(Cl)ccc1-2`, in test [1], the negative logarithm of the Ki (pKi) is below 6.00. Besides, the pIC50 in test [2] was below 6.00.
In test [1], `CN1Cc2c(CCl)ncn2-c2ccc(Cl)cc2C1=O` showed a negative-log Ki (pKi) below 6.00. The compound further showed a pIC50 in test [2] below 6.30.
As to `CCCCCc1ncn2c1CN(C)C(=O)c1cc(Cl)ccc1-2`, the pKi in test [1] is below 6.00. The compound further showed a pIC50 in test [2] below 6.00.
The compound `COCc1ncn2c1CN(C)C(=O)c1cc(Cl)ccc1-2` showed a pKi in test [1] below 6.00. The compound also gave a pIC50 in test [2] of 6.29.
Take `COc1ccc(-n2nc3c4ccccc4[nH]cc-3c2=O)cc1`: in test [1], the pKi was 8.03.
Compound `CCOC(=O)c1ncn2c1CN(C)C(=O)c1cc(OC)ccc1-2` gave a pKi in test [1] of 7.62. For the same compound, the negative logarithm of the IC50 (pIC50) in test [2] was 8.61.
In turn, `CC(C)N(Cc1ncn2c1CN(C)C(=O)c1cc(Cl)ccc1-2)C(C)C` had a pKi in test [1] below 6.00. The pIC50 in test [2] was below 6.00.
In the case of `CCN(CC)Cc1ncn2c1CN(C)C(=O)c1cc(Cl)ccc1-2`, in test [1], the pKi is below 6.00. This compound also had a pIC50 in test [2] below 6.00.
`O=C1C2C=Nc3ccccc3C2=NN1c1ccccc1` (configuration not stated) [CGS-8216] showed a pKi in test [1] of 7.34.

Usually pKi stands for the Ki on a negative log10 scale, so that one unit is a factor of ten. Low readings indicate a large Ki, high ones a small Ki. The term pIC50 denotes the IC50 on a negative log10 scale, so that one unit is a factor of ten.
